Experimental data pooled from the literature.
Values after ≈ are worked out from the molar mass of the structure shown.

| SMILES | organism | assay | system | conditions | measurement | value |
| --- | --- | --- | --- | --- | --- | --- |
| C=C[C@]1(C)C[C@@H](OC(=O)CS[C@@H]2C[C@H]3CC[C@@H](C2)N3C)[C@]2(C)[C@H](C)CC[C@]3(CCC(=O)[C@H]32)[C@@H](C)[C@@H]1O | Streptococcus agalactiae | microbial growth |  | clinical isolate | MIC90 | 0.0312 µg/mL |
| CO[C@H]1/C=C/O[C@@]2(C)Oc3c(C)c(O)c4c(O)c(c(/C=N/N5CCN(C)CC5)c(O)c4c3C2=O)NC(=O)/C(C)=C\C=C\[C@H](C)[C@H](O)[C@@H](C)[C@@H](O)[C@@H](C)[C@H](OC(C)=O)[C@@H]1C | Mycolicibacterium smegmatis | microbial growth |  |  | MIC90 | 1.52 µM |
| CC(=O)NC[C@H]1CN(c2ccc(N3CCOCC3)c(F)c2)C(=O)O1 | Streptococcus viridans | microbial growth |  | clinical isolate | MIC90 | 1 µg/mL |
| N#CC(=C1C=CC(=NOC(=O)OCc2ccccc2)C=C1)c1ccccc1 | Candida tropicalis | microbial growth, broth dilution | ATCC13803 | 48 h | MIC | 128 µg/mL |
| NNC(=O)c1ccncc1 | Mycolicibacterium smegmatis | microbial growth |  |  | MIC90 | 17.7 µM |
| C[C@@H]1[C@H](O)[C@@H](C)/C=C/C=C/C=C/C=C/C=C/C=C/C=C/[C@H](O[C@@H]2O[C@H](C)[C@@H](O)[C@H](N)[C@@H]2O)C[C@@H]2O[C@](O)(C[C@@H](O)C[C@@H](O)[C@H](O)CC[C@@H](O)C[C@@H](O)CC(=O)O[C@H]1C)C[C@H](O)[C@H]2C(=O)O | Candida tropicalis | microbial growth, broth dilution | CGMCC2 | 48 h | MIC | < 0.25 µM |
| CC(=O)ON=C1C=CC(=C(C#N)c2ccccc2)C=C1 | Candida tropicalis | microbial killing, broth dilution | ATCC13803 | 48 h | MFC | 4 µg/mL (≈ 15.1 µM) |
| CC(=O)N1CCN(c2ccc(OCC3COC(Cn4ccnc4)(c4ccc(Cl)cc4Cl)O3)cc2)CC1 (stereo not shown) | Candida tropicalis | microbial growth, broth dilution | CGMCC2 | 48 h | MIC | 1 µM |
| C[C@@H]1[C@H](O)[C@@H](C)/C=C/C=C/C=C/C=C/C=C/C=C/C=C/[C@H](O[C@@H]2O[C@H](C)[C@@H](O)[C@H](N)[C@@H]2O)C[C@@H]2O[C@](O)(C[C@@H](O)C[C@@H](O)[C@H](O)CC[C@@H](O)C[C@@H](O)CC(=O)O[C@H]1C)C[C@H](O)[C@H]2C(=O)O | Candida tropicalis | microbial growth, broth dilution | ATCC13803 | 48 h | MIC | 32 µg/mL |
| OC(Cn1cncn1)(Cn1cncn1)c1ccc(F)cc1F | Candida tropicalis | microbial growth, broth dilution |  |  | MIC | 8 µg/mL |
